pKi: −log10 of the molar value.
Assays:
[1] = target: 5-hydroxytryptamine receptor 7 (Homo sapiens, UniProt P34969); test: Displacement of [3H]CT from human 5-HT7 receptor expressed in CHO cells by scintillation spectrometry; type: cell-based
Summary of the method: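 Cloned human 5-HT7 receptor from CHO cells, run under the supplier's recommended conditions with [3H]CT. Nonspecific binding with 25 μM clozapine. Ended by GF/C filtration, then scintillation counting. Ki taken from two nine-concentration displacement curves run in triplicate, single-site fit.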

[2] = Drug level in NMRI mouse brain at 10 mg/kg, ip after 30 mins by HPLC/MS/MS analysis; type: ADME, organism-based; design: dose 10 mg/kg, route intraperitoneal; conditions: read-out: Drug uptake
Summary of the method: (§1)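 Male NMRI mice, 25–30 g, given four compounds together ip as a cassette suspension in 0.4% methyl cellulose (n = 3/dose). After 30 min, vena cava blood and brain collected. Brain homogenised in 4 volumes of water; samples extracted with acetonitrile–water 3:1 and analysed by gradient HPLC-MS/MS against spiked calibrators. Brain/plasma given as percentage.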

[3] = Metabolic stability in rat liver microsomes after 60 mins by HPLC-MS/MS analysis; type: ADME, Microsome; conditions: read-out: Stability
Summary of the method: (§2)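 Test compound at 100 nM final incubated with rat or human liver microsomes (0.33 mg/mL) at 37 °C for 0, 5, 15, 30 and 60 min. Buffer Tris-HCl pH 7.4 with Mg2+ and BSA. Reaction started with NADPH and stopped with ice-cold MeOH. Parent compound measured by HPLC-MS/MS, positive-ion MRM.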

[4] = target: T1, Adrenergic receptor alpha-1 (Rattus norvegicus, UniProt P15823+P23944+P43140); test: Displacement of [3H]prazosin from alpha1-adrenergic receptor in rat frontal cortex membrane after 45 mins by scintillation spectrometry; type: cell membranes
T1 sequence (P15823 whole entry): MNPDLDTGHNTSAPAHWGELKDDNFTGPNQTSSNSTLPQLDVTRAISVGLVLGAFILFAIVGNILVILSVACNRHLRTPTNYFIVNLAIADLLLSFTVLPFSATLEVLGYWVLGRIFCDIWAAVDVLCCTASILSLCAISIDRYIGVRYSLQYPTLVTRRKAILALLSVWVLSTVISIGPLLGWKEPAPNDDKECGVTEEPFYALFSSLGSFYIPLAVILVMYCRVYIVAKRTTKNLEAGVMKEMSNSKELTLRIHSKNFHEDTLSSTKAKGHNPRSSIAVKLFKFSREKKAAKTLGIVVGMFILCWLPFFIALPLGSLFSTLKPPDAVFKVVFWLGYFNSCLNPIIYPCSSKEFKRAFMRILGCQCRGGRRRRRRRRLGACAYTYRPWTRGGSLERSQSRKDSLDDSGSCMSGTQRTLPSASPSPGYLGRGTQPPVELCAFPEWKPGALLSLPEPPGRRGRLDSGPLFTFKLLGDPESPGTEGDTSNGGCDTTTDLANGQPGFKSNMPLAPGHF
T1 sequence (P23944 whole entry): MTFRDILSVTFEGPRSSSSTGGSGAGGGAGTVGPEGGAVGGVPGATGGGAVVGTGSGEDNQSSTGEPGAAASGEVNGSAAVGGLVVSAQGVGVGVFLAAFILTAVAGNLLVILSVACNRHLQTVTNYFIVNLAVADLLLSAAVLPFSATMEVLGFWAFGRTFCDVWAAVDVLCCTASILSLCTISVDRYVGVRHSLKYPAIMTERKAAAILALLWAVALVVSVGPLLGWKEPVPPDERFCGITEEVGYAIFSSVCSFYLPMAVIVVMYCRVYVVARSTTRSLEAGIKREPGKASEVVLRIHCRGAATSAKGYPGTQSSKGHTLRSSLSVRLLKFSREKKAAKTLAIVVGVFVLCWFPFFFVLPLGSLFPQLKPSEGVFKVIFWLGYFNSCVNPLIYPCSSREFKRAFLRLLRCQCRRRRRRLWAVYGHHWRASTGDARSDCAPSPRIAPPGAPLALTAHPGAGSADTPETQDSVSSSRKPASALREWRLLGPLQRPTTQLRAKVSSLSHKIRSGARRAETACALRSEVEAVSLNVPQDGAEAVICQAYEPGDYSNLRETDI
T1 sequence (P43140 whole entry): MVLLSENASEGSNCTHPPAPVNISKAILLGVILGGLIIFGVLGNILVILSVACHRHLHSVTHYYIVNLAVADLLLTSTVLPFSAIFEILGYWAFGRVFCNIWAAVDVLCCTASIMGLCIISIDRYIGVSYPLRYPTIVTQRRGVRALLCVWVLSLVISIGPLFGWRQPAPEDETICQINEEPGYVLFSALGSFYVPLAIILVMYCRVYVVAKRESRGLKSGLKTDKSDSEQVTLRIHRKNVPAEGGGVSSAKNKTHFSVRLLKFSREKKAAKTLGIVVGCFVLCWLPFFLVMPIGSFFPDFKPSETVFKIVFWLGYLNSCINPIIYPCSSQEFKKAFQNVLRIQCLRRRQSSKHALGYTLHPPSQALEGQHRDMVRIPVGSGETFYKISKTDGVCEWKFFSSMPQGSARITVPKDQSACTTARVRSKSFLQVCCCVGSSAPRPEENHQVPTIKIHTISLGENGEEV
Summary of the method: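 Rat frontal cortex tissue frozen on dry ice, homogenised in 50 mM Tris-HCl pH 7.7 and washed by centrifugation. [3H]prazosin at 0.6 nM; 10 μM prazosin defines nonspecific binding. 45 min at 25 °C, GF/B filtration, scintillation counting. Triplicates; Ki from two nine-concentration curves fitted to a single-site model.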

[5] = Selectivity ratio of Ki for alpha1-adrenergic receptor in rat frontal cortex membrane to Ki for human 5-HT7 receptor; type: cell membranes
[6] = Metabolic stability in human liver microsomes after 60 mins by HPLC-MS/MS analysis; type: ADME, Microsome; conditions: read-out: Stability; summary of the method: as §2
[7] = Drug level in NMRI mouse brain at 3 mg/kg, ip after 30 mins by HPLC/MS/MS analysis; type: ADME, organism-based; design: dose 3 mg/kg, route intraperitoneal; conditions: read-out: Drug uptake; summary of the method: as §1
[8] = Selectivity ratio of Ki for 5-HT1A receptor in rat frontal cortex membrane to Ki for human 5-HT7 receptor; type: cell membranes
[9] = target: T2, 5-hydroxytryptamine receptor 1A (Rattus norvegicus) (UniProt P19327); test: Displacement of [3H]8-OH-DPAT from 5-HT1A receptor in rat frontal cortex membrane at 10^-7 M after 45 mins by scintillation counting; type: cell membranes
T2 sequence (whole entry): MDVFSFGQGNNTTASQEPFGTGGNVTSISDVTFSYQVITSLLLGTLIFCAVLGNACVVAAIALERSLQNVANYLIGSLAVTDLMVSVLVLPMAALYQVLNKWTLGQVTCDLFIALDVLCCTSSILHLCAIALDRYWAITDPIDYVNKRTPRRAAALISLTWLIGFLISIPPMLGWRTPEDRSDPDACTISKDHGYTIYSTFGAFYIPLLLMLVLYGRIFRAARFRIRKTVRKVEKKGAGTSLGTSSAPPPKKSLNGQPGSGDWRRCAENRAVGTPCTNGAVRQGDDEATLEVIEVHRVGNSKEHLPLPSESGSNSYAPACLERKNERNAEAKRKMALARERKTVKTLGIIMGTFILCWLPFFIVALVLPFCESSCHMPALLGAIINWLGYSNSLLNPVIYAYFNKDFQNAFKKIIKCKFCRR

[10] = Drug level in NMRI mouse brain at 1 mg/kg, ip after 30 mins by HPLC/MS/MS analysis; type: ADME, organism-based; design: dose 1 mg/kg, route intraperitoneal; conditions: read-out: Drug uptake; summary of the method: as §1
[11] = test system: Mus musculus; test: Antidepressant activity in ip dosed NMRI mouse assessed as decrease in immobility time administered 30 mins prior to test measured last 4 mins of 6 mins testing period by forced swimming test; type: functional; conditions: read-out: MED
Summary of the method: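 Mice given drug or vehicle ip 30 min before test. Each mouse placed in a 17.7 cm high, 12 cm diameter glass cylinder holding 25 °C water to 12.5 cm depth, four mice at a time. Immobility (floating, only movements keeping head above water) timed over the last 4 min of a 6 min session.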

[12] = Plasma concentration in NMRI mouse at 10 mg/kg, ip after 30 mins by HPLC-MS/MS analysis; type: ADME, organism-based; design: dose 10 mg/kg, route intraperitoneal; summary of the method: as §1
[13] = Plasma concentration in NMRI mouse at 1 mg/kg, ip after 30 mins by HPLC-MS/MS analysis; type: ADME, organism-based; design: dose 1 mg/kg, route intraperitoneal; summary of the method: as §1
[14] = Plasma concentration in NMRI mouse at 3 mg/kg, ip after 30 mins by HPLC-MS/MS analysis; type: ADME, organism-based; design: dose 3 mg/kg, route intraperitoneal; summary of the method: as §1
[15] = test system: Mus musculus; test: Anxiolytic activity in ip dosed NMRI mouse assessed as behavioral activity administered 30 mins prior to test measured up to 5 mins by light-dark test; type: functional; conditions: read-out: MED
Summary of the method: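 Male NMRI mice, 25–33 g, housed in the dark, dosed ip 30 min before test. Each mouse placed in the centre of the lit side of an automated two-compartment chamber under a 2-lx light. Activity recorded for 5 min: time in each area, transitions, horizontal and vertical activity. Means ± SEM, one-way ANOVA with Duncan's test; MED reported.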

[16] = target: T3, 5-hydroxytryptamine receptor 1A (Rattus norvegicus, UniProt P19327); test: Displacement of [3H]8-OH-DPAT from 5-HT1A receptor in rat frontal cortex membrane after 45 mins by scintillation counting; type: cell membranes
T3 sequence (P19327 whole entry): T2 sequence (whole entry)
Summary of the method: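 Membranes from adult rat frontal cortex, prepared in 50 mM Tris-HCl pH 7.7 with washes and a 37 °C preincubation. Incubation buffer: 6.66 mM CaCl2, 16.66 μM pargyline, 0.166% ascorbic acid. Ligand 1.5 nM [3H]8-OH-DPAT; 10 μM 5-HT defines nonspecific binding. 45 min at 25 °C, GF/B filtration, scintillation counting. Triplicates; Ki from two nine-point curves, single-site fit.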

[17] = test system: Rattus norvegicus; test: Anxiolytic activity in ip dosed Wistar rat assessed as number of punished licks administered 30 mins prior to test by conflict drinking Vogel test; type: functional; conditions: read-out: MED
Summary of the method: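 Male Wistar rats, 160–180 g, water-deprived 48 h and fasted 24 h. Drug or vehicle given ip 30 min before testing, carried out in a quiet room at 23 °C between 07:30 and 13:00. Modified Vogel procedure. Mean ± SEM tolerated shocks per group, one-way ANOVA with Duncan's test; MED reported.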

Sequence of 5-hydroxytryptamine receptor 7 (P34969 whole entry): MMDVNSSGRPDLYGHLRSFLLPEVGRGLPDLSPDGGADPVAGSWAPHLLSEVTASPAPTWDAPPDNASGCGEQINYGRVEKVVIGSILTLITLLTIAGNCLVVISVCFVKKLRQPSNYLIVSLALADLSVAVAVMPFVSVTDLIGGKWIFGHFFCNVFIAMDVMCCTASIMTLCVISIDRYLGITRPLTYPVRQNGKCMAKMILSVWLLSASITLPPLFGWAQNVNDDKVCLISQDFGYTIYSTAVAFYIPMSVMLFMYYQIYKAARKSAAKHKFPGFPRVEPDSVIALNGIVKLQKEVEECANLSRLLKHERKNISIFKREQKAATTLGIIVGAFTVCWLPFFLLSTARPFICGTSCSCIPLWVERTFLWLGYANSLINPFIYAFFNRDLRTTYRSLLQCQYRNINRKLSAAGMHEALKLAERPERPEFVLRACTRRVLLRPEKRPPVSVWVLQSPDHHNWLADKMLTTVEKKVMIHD

Row | SMILES | pKi [1] | concentration at 0.5 h [2] | remaining at 1 h [3] | Ki [4] | Ratio Ki [5] | remaining at 1 h [6] | concentration at 0.5 h [7] | Ratio Ki [8] | inhibition [9] | concentration at 0.5 h [10] | concentration at 0.5 h [12] | concentration at 0.5 h [13] | concentration at 0.5 h [14] | pKi [16] | minimal effective dose [11] | minimal effective dose [15] | minimal effective dose [17]
1 | CCC1(CCCCN2CCN(c3ccc(Cl)cc3)CC2)C(=O)Nc2ccc(Cl)cc21 (centres undefined) | 8.96 | 27 nM | 21% | 175 nM | 159 | 23% | 23 nM | > 100 | 0% | 17 nM | 8 nM | 10 nM | 14 nM |  | > 10 mg/kg |  | 
2 | CCC1(CCCCN2CCN(c3ccc(Cl)cc3)CC2)C(=O)Nc2c(Cl)cc(Cl)cc21 (centres undefined) | 8.02 |  | 76% | 110 nM | 12 | 53% |  | > 100 | 5% |  |  |  |  |  | > 30 mg/kg | 1 mg/kg | 5 mg/kg
3 | CCC1(CCCCN2CCN(c3ccc(Cl)cc3)CC2)C(=O)Nc2c1cc(Cl)c(F)c2Cl (centres undefined) | 7.02 |  | 72% | 380 nM | 4 | 76% |  |  | 10% |  |  |  |  |  | > 30 mg/kg | > 10 mg/kg | > 20 mg/kg
4 | CCC1(CCCCN2CCN(c3ccc(Cl)cc3)CC2)C(=O)Nc2cc(F)ccc21 (centres undefined) |  | 135 nM | 9% | 215 nM | 272 | 29% | 99 nM | > 100 | 9% | 33 nM | 177 nM | 46 nM | 130 nM |  |  | > 10 mg/kg | 
5 | CCC1(CCCCN2CCN(c3ccc(F)cc3)CC2)C(=O)Nc2ccccc21 (centres undefined) |  | 364 nM | 8% | 39 nM | 91 | 34% | 431 nM | > 100 | 10% | 62 nM | 168 nM | 34 nM | 178 nM |  | > 10 mg/kg |  | 
6 | O=C1Nc2ccccc2C1CCCCN1CCN(c2cccc(Cl)c2)CC1 (centres undefined) |  | 4310 nM | 9% | 26 nM | 53 | 39% | 827 nM | 135 |  | 216 nM | 744 nM | 21 nM | 114 nM | 7.18 |  | > 10 mg/kg | 

More lines, main results first:

Row | pKi [1] | concentration at 0.5 h [2] | remaining at 1 h [3] | Ki [4] | Ratio Ki [5] | remaining at 1 h [6] | concentration at 0.5 h [7] | Ratio Ki [8] | inhibition [9] | concentration at 0.5 h [10] | concentration at 0.5 h [12] | concentration at 0.5 h [13] | concentration at 0.5 h [14] | pKi [16] | SMILES | minimal effective dose [11] | minimal effective dose [15] | minimal effective dose [17]
7 | 9.40 | 824 nM | 4% | 31 nM | 78 | 31% | 613 nM | 115 |  | 65 nM | 272 nM | 22 nM | 168 nM | 7.34 | CCC1(CCCCN2CCN(c3cccc(Cl)c3)CC2)C(=O)Nc2ccccc21 (centres undefined) |  | > 20 mg/kg | > 10 mg/kg
8 |  | 379 nM | 9% | 93 nM | 245 | 34% | 141 nM | > 100 | 11% | 42 nM | 399 nM | 70 nM | 245 nM |  | CCC1(CCCCN2CCN(c3ccc(Cl)cc3)CC2)C(=O)Nc2ccccc21 (centres undefined) |  | > 10 mg/kg | 
9 | 9.22 | 1150 nM | 13% | 125 nM | 208 | 29% | 223 nM | > 100 | 11% | 43 nM | 861 nM | 31 nM | 174 nM |  | CCC1(CCCCN2CCN(c3ccc(Cl)c(Cl)c3)CC2)C(=O)Nc2ccccc21 (centres undefined) | > 10 mg/kg |  | 
